Data published in ChEMBL document CHEMBL1156549, “Synthesis, DNA-binding ability and evaluation of antitumour activity of triazolo[1,2,4]benzothiadiazine linked pyrrolo[2,1-c][1,4]benzodiazepine conjugates” (2008).

How the values were obtained:
COLO 205 = experiment: Cytotoxicity against human Colo205 cells after 48 hrs by sulforhodamine B assay; type: functional; settings: COLO 205, 48 h
Procedure, shortened: (§1)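 Cells were grown in RPMI 1640 with 10% FBS and 2 mM L-glutamine, seeded at densities set by doubling time, and left 24 h before drug. Exposure was 48 h continuous at 0.1, 1, 10 and 100 µM, triplicate wells. Cells were fixed in cold 10% TCA for 60 min at 4 °C and stained with SRB. Bound dye was eluted with 10 mM Tris and read at 540 nm (690 nm reference). GI50 was the concentration halving net protein increase versus control.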

HOP-62 = experiment: Cytotoxicity against human HOP62 cells after 48 hrs by sulforhodamine B assay; type: functional; settings: HOP-62, 48 h; procedure, shortened: as §1
[1] = Cytotoxicity against human AW8507 cells after 48 hrs by sulforhodamine B assay; type: functional; settings: AW8507, 48 h; procedure, shortened: as §1
SiHa = experiment: Cytotoxicity against human SiHa cells after 48 hrs by sulforhodamine B assay; type: functional; procedure, shortened: as §1
KB = experiment: Cytotoxicity against human KB cells after 48 hrs by sulforhodamine B assay; type: functional; procedure, shortened: as §1
[2] = Cytotoxicity against human AW13516 cells after 48 hrs by sulforhodamine B assay; type: functional; procedure, shortened: as §1
MCF7 = experiment: Cytotoxicity against human MCF7 cells after 48 hrs by sulforhodamine B assay; type: functional; settings: MCF7, 48 h; procedure, shortened: as §1
A2780 = experiment: Cytotoxicity against human A2780 cells after 48 hrs by sulforhodamine B assay; type: functional; settings: A2780, 48 h; procedure, shortened: as §1
A549 = experiment: Cytotoxicity against human A549 cells after 48 hrs by sulforhodamine B assay; type: functional; settings: A549, 48 h; procedure, shortened: as §1
DNA [3] = experiment: Binding affinity to calf thymus DNA at pH 7.0 at 20 uM after 18 hrs by thermal denaturation assay; type: nucleic-acid assay; settings: Bos taurus
DNA [4] = experiment: Binding affinity to calf thymus DNA at pH 7.0 at 20 uM after 36 hrs by thermal denaturation assay; type: nucleic-acid assay; settings: Bos taurus
PC-3 = experiment: Cytotoxicity against human PC3 cells after 48 hrs by sulforhodamine B assay; type: functional; settings: PC-3, 48 h; procedure, shortened: as §1
ZR-75-1 = experiment: Cytotoxicity against human Zr-75-1 cells after 48 hrs by sulforhodamine B assay; type: functional; settings: ZR-75-1, 48 h; procedure, shortened: as §1

SMILES | ΔTm (DNA [3]) [°C] | ΔTm (DNA [4]) [°C] | GI50 (COLO 205) [nM] | GI50 (HOP-62) [nM] | GI50 [1] [nM] | GI50 (SiHa) [nM] | GI50 (KB) [nM] | GI50 [2] [nM] | GI50 (MCF7) [nM] | GI50 (A2780) [nM] | GI50 (A549) [nM] | GI50 (PC-3) [nM] | GI50 (ZR-75-1) [nM]
COc1cccc2c1C(=O)c1c(O)c3c(c(O)c1C2=O)C[C@@](O)(C(=O)CO)C[C@@H]3O[C@H]1C[C@H](N)[C@H](O)[C@H](C)O1 [DOXORUBICIN] | – | – | 140 | 140 | 170 | 180 | 1720 | 100 | 170 | 160 | – | – | –
COc1cc2c(cc1OCCCCCSc1nnc3n1S(=O)(=O)c1ccccc1N3C)N=C[C@@H]1CCCN1C2=O | 2.4 | 2.6 | 2190 | – | 220 | 27900 | 25600 | 1950 | – | 1920 | 2450 | 25500 | 28500
COc1cc2c(cc1O)N=C[C@@H]1CCCN1C2=O | 0.7 | 0.7 | – | – | – | – | – | – | – | – | – | – | –
COc1cc2c(cc1OCCCCSc1nnc3n1S(=O)(=O)c1ccccc1N3C)N=C[C@@H]1CCCN1C2=O | 0.5 | 0.7 | 2110 | – | 2290 | 27000 | 26400 | 26600 | 2290 | 2170 | 2280 | 25500 | 25900

Further lines, with some results ahead:

ΔTm (DNA [3]) [°C] | ΔTm (DNA [4]) [°C] | SMILES | GI50 (COLO 205) [nM] | GI50 (HOP-62) [nM] | GI50 [1] [nM] | GI50 (SiHa) [nM] | GI50 (KB) [nM] | GI50 [2] [nM] | GI50 (MCF7) [nM] | GI50 (A2780) [nM] | GI50 (A549) [nM] | GI50 (PC-3) [nM] | GI50 (ZR-75-1) [nM]
1.5 | 1.7 | COc1cc2c(cc1OCCCSc1nnc3n1S(=O)(=O)c1ccccc1N3C)N=C[C@@H]1CCCN1C2=O | 1930 | 2130 | 2240 | 2120 | 2380 | 2240 | 2060 | 1830 | 2290 | 2150 | 2190
1.3 | 1.5 | COc1cc2c(cc1OCCCCCSc1nnc3n1S(=O)(=O)c1ccccc1N3c1ccccc1)N=C[C@@H]1CCCN1C2=O | 25600 | 2350 | 2480 | 2300 | 2460 | 1780 | – | 2010 | 30300 | 2400 | 24000
0.6 | 0.7 | COc1cc2c(cc1OCCCCSc1nnc3n1S(=O)(=O)c1ccccc1N3c1ccccc1)N=C[C@@H]1CCCN1C2=O | – | – | 25800 | – | – | 1980 | – | 2270 | 29700 | 28800 | –
1.2 | 1.5 | COc1cc2c(cc1OCCCSc1nnc3n1S(=O)(=O)c1ccccc1N3c1ccccc1)N=C[C@@H]1CCCN1C2=O | – | – | – | – | – | – | – | 30000 | – | – | 26000
